ChEMBL document CHEMBL4627416, “Generation of Leads for γ-Secretase Modulation” (J Med Chem, 2020)
Active and inactive are the calls of the source. The calls are words filed in the database; no cut-off is given here.

Key:
Gamma-secretase = assay: Modulation of gamma secretase in HEK293 cells transfected with human APP with Swedish and London familial AD mutation assessed as reduction in Abeta42 levels incubated for 5 hrs by sandwich immuno-assay; type: cell-based
HEK293 = assay: Effect on total Abeta40 levels in HEK293 cells transfected with human APP with Swedish and London familial AD mutation incubated for 5 hrs by sandwich immuno-assay; type: functional, cell-based; settings: HEK293, 5 h
[1] = Apparent permeability of the compound; type: ADME; settings: not told
[2] = target: Voltage-gated inwardly rectifying potassium channel KCNH2 (Homo sapiens, UniProt Q12809); assay: Inhibition of MK499 binding to human ERG
Chain of Voltage-gated inwardly rectifying potassium channel KCNH2 (Q12809 whole entry): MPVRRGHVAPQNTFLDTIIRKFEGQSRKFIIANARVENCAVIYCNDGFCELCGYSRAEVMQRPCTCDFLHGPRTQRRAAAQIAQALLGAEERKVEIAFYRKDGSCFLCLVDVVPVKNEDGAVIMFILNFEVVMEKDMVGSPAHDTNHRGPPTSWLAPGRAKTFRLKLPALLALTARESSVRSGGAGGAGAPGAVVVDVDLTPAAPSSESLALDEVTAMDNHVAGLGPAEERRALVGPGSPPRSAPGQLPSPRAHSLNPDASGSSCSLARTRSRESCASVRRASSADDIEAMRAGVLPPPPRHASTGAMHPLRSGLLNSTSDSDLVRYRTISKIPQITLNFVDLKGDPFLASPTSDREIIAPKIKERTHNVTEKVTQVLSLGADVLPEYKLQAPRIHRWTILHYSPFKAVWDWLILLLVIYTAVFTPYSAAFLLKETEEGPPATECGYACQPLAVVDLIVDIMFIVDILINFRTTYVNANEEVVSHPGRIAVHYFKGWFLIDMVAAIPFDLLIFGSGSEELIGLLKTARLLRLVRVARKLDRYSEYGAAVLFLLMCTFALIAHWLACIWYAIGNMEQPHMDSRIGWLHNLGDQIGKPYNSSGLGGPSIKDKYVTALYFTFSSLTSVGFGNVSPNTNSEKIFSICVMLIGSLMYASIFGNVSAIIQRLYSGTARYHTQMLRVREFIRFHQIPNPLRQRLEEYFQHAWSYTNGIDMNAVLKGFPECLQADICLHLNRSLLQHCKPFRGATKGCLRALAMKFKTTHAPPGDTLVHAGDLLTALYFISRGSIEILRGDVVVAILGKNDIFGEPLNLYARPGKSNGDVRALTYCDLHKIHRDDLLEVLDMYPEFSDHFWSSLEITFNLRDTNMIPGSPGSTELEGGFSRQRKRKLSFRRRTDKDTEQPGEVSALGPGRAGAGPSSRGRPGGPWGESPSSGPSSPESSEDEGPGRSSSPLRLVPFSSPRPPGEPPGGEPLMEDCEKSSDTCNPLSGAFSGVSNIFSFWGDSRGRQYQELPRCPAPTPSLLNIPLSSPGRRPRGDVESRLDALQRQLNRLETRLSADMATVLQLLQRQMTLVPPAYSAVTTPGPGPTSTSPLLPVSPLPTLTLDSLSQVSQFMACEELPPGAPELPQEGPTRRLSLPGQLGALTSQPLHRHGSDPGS

[3] = target: T1, Nuclear receptor subfamily 1 group I member 2 (Homo sapiens, UniProt O75469); assay: Inhibition of PXR (unknown origin); type: ADME
T1 sequence (O75469 whole entry): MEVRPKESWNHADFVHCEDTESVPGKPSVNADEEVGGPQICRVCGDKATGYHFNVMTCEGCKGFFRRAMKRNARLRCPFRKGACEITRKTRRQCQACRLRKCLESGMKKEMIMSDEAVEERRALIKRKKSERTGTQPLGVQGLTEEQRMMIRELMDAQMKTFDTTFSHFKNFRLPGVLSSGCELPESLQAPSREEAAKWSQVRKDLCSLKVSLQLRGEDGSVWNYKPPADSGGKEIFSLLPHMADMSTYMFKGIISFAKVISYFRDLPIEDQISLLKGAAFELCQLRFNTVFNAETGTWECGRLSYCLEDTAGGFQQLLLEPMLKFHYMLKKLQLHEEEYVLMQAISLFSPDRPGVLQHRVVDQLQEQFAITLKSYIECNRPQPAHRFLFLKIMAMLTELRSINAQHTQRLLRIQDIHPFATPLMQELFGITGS

Cytochrome P450 3A4 = Cytochrome P450 3A4 (Homo sapiens, UniProt P08684); assay: Inhibition of CYP3A4 (unknown origin); type: ADME
Chain of Cytochrome P450 3A4 (P08684 whole entry): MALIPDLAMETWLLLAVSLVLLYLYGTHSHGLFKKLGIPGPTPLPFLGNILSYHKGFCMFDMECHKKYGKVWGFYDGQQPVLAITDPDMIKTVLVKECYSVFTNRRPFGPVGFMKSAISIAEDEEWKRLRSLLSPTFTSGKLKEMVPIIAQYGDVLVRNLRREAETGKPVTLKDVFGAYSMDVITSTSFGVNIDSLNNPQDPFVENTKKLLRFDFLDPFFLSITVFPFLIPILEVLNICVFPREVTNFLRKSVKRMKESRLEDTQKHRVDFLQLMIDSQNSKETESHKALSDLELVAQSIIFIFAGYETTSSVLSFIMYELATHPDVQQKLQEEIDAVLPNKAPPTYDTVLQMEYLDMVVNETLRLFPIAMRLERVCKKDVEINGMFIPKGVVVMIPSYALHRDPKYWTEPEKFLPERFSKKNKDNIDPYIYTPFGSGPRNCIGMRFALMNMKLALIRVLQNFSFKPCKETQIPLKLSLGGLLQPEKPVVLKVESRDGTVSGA

Cytochrome P450 2C9 = Cytochrome P450 2C9 (Homo sapiens, UniProt P11712); assay: Inhibition of CYP2C9 (unknown origin); type: ADME
Chain of Cytochrome P450 2C9 (P11712 whole entry): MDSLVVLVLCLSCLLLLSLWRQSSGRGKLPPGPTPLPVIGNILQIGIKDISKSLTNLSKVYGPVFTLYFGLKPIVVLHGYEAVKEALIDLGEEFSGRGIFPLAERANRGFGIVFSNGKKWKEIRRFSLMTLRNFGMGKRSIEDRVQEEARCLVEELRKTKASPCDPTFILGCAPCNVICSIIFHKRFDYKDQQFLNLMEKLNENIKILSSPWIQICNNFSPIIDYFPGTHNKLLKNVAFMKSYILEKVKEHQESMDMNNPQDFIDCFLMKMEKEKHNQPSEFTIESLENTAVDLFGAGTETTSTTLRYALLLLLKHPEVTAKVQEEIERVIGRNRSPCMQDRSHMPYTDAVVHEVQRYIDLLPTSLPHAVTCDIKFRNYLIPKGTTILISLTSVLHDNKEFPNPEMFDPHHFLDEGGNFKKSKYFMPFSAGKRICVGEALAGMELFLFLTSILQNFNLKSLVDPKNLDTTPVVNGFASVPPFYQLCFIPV

Cytochrome P450 2D6 = Cytochrome P450 2D6 (Homo sapiens, UniProt P10635); assay: Inhibition of CYP2D6 (unknown origin); type: ADME
Chain of Cytochrome P450 2D6 (P10635 whole entry): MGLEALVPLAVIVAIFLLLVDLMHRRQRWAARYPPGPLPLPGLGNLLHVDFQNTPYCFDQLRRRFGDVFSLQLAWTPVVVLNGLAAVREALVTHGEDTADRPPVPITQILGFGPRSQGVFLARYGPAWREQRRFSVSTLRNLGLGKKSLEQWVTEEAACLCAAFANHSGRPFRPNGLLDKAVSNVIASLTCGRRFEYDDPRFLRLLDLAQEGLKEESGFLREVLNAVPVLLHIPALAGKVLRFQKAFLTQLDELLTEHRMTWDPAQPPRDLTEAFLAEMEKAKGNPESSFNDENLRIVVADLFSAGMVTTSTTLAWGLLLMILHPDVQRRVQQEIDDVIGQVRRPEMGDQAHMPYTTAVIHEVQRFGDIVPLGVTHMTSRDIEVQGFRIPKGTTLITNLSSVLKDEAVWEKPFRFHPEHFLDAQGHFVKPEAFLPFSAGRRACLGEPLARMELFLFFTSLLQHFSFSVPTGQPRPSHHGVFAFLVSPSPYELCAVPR

[4] = Drug level in plasma of CD rat at 30 mg/kg, po measured after 3 hrs; type: ADME, organism-based
Method in brief: (§1)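 Male CD rats dosed orally at 3, 10 or 30 mg/kg. Total drug concentrations measured in plasma and brain 3 h after the dose. Values are geometric means of 10 (3 mg/kg), 15 (10 mg/kg) and 5 (30 mg/kg) animals.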

[5] = Drug level in brain of CD rat at 30 mg/kg, po measured after 3 hrs; type: ADME, organism-based; settings: read-out: Drug uptake; method in brief: as §1
[6] = Selectivity index, ratio of IC50 for effect on total Abeta40 levels in HEK293 cells transfected with human APP with Swedish and London familial AD mutation incubated for 5 hrs by sandwich immuno-assay to IC50 for modulation of gamma secretase in HEK293 cells transfected with human APP with Swedish and London familial AD mutation assessed as reduction in Abeta42 levels incubated for 5 hrs by sandwich immuno-assay
Rattus norvegicus [7] = assay: Reduction of Abeta42 protein level in CD rat at 30 mg/kg, po measured after 3 hrs relative to control; type: functional; set-up: scale not given: the % may be the effect or the level left
Method in brief: (§2)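 Male CD rats given a single oral dose (1-30 mg/kg). CSF Aβ42 measured 3 h after the dose and expressed as reduction relative to control levels. In the dose-response study, geometric means are of 29 animals (3 and 10 mg/kg groups) and 10 animals (30 mg/kg group).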

Rattus norvegicus [8] = assay: Reduction of Abeta42 protein level in CD rat at 10 mg/kg, po measured after 3 hrs relative to control; type: functional; set-up: scale not given: the % may be the effect or the level left; method in brief: as §2
Rattus norvegicus [9] = assay: Reduction of Abeta42 protein level in CD rat at 3 mg/kg, po measured after 3 hrs relative to control; type: functional; set-up: scale not given: the % may be the effect or the level left; method in brief: as §2
[10] = Drug level in plasma of CD rat at 10 mg/kg, po measured after 3 hrs; type: ADME, organism-based; method in brief: as §1
[11] = Drug level in plasma of CD rat at 3 mg/kg, po measured after 3 hrs; type: ADME, organism-based; method in brief: as §1
[12] = Drug level in brain of CD rat at 10 mg/kg, po measured after 3 hrs; type: ADME, organism-based; settings: read-out: Drug uptake; method in brief: as §1
[13] = Drug level in brain of CD rat at 3 mg/kg, po measured after 3 hrs; type: ADME, organism-based; settings: read-out: Drug uptake; method in brief: as §1
[14] = AUC (0 to infinity) in CD rat at 2 mg/kg, po; type: ADME, organism-based; set-up: dose 2 mg/kg, route oral, time infinity; settings: in vivo
Method in brief: (§3)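 Male CD rats, single 2 mg/kg oral dose. Plasma drug concentration-time profile used for AUC(0-∞), Cmax and oral bioavailability (F%). Values are the average of two experiments.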

[15] = Cmax in CD rat at 2 mg/kg, po; type: ADME, organism-based; set-up: dose 2 mg/kg, route oral; settings: in vivo; method in brief: as §3
[16] = Oral bioavailability CD rat at 2 mg/kg; type: ADME, organism-based; settings: in vivo; method in brief: as §3
[17] = Protein binding in rat plasma; type: ADME, cell-free; settings: read-out: PPB (converted)
[18] = Clearance in CD rat at 1 mg/kg, iv; type: ADME, organism-based; settings: in vivo
Method in brief: (§4)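 Male CD rats, single 1 mg/kg intravenous dose. Clearance, steady-state volume of distribution and mean residence time taken from the plasma concentration-time data. Values are the average of two experiments.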

[19] = Volume of distribution at steady state in CD rat at 1 mg/kg, iv; type: ADME, organism-based; settings: in vivo, read-out: Vdss; method in brief: as §4
[20] = MRT in CD rat at 1 mg/kg, iv; type: ADME, organism-based; settings: in vivo; method in brief: as §4
[21] = test system: rat MDR1A (P-glycoprotein); assay: Efflux ratio in pig LLC-PK1 cells transfected with rat MDR1A; type: ADME, cell-based, Sus scrofa
Method in brief: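 Rat P-gp efflux measured in LLC-PK1 cells transfected with rat MDR1A. Reported as the ratio of B-to-A over A-to-B transport.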

Rattus norvegicus [22] = assay: Reduction of Abeta42 protein level in CD rat at 3 to 30 mg/kg, po measured after 3 hrs relative to control; type: functional, organism-based; method in brief: as §2
Rattus norvegicus [23] = assay: Reduction of Abeta42 protein level in CD rat at 1 mg/kg, po measured after 3 hrs relative to control; type: functional, organism-based; method in brief: as §2

SMILES: COc1cc(/C=C2\CCCN3CC(c4cc(F)c(F)c(F)c4)ON=C23)ccc1-n1cnc(C)c1 (stereo not given)
- IC50 (Gamma-secretase): 0.048 µM

SMILES: COc1cc(/C=C2\CCCN3C2=NOCC[C@@H]3c2cc(F)c(F)c(F)c2)ccc1-n1cnc(C)c1
- IC50 (Gamma-secretase): 0.039 µM

SMILES: CCC(NC(=O)/C=C/c1ccc(-n2cnc(C)c2)c(OC)c1)c1ccc(F)cc1 (stereo not given)
- IC50 (Gamma-secretase): 0.462 µM

SMILES: COc1cc(C(=O)N2CCCC(Cc3ccc(F)cc3)C2)ccc1-n1cnc(C)c1 (stereo not given)
- IC50 (Gamma-secretase): 1.55 µM

SMILES: COc1cc(/C=C2\CCCN3C2=NOC[C@@H]3c2cc(F)c(F)c(F)c2)ccc1-n1cnc(C)c1
- IC50 (Gamma-secretase): 0.037 µM

SMILES: COc1cc(C2=CC3=NOC[C@H](c4cc(F)c(F)c(F)c4)N3CCC2)ccc1-n1cnc(C)c1
- IC50 (Gamma-secretase): 0.143 µM
- IC50 (HEK293): 16 µM
- Papp [1]: 23 ×10⁻⁶ cm/s
- IC50 [2]: 2.61 µM
- IC50 [3]: > 15 µM
- IC50 (Cytochrome P450 3A4): 30 µM
- IC50 (Cytochrome P450 2C9): 8 µM
- IC50 (Cytochrome P450 2D6): 8 µM
- concentration at 3 h [4]: 1.4 µM
- concentration at 3 h [5]: 1.3 µM

SMILES: COc1cc(/C=C2\CCCN3C2=NO[C@H](c2cc(F)cc(F)c2)[C@@H]3C(C)C)ccc1-n1cnc(C)c1
- IC50 (Gamma-secretase): 0.113 µM
- IC50 (HEK293): 19 µM
- Ratio IC50 [6]: 174

SMILES: COc1cc(C2=CC3=NOC(CO)(c4ccc(F)cc4)N3CCO2)ccc1-n1cnc(C)c1 (stereo not given)
- IC50 (Gamma-secretase): 0.512 µM

SMILES: COc1cc(-c2nnc3n2CCCN3C(C)c2cc(F)c(F)c(F)c2)ccc1-n1cnc(C)c1 (stereo not given)
- IC50 (Gamma-secretase): 0.116 µM

SMILES: COc1cc(C2=NOCC3C(Oc4ccc(Cl)cc4C(F)(F)F)CCCN23)ccc1-n1cnc(C)c1 (stereo not given)
- IC50 (Gamma-secretase): 0.015 µM

SMILES: COc1cc(/C=C2\CCCN3C2=NO[C@H](c2cc(F)c(F)c(F)c2)[C@@H]3C)ccc1-n1cnc(C)c1
- IC50 (Gamma-secretase): 0.055 µM
- IC50 (HEK293): > 20 µM
- Ratio IC50 [6]: >367
- Papp [1]: 14 ×10⁻⁶ cm/s
- IC50 [2]: 1.61 µM
- IC50 [3]: > 10 µM
- IC50 (Cytochrome P450 3A4): 29 µM
- IC50 (Cytochrome P450 2C9): 37 µM
- IC50 (Cytochrome P450 2D6): 49 µM
- Activity (Rattus norvegicus [7]): 80%
- concentration at 3 h [4]: 13.1 µM
- concentration at 3 h [5]: 11.1 µM

SMILES: COc1cc(C2=CC3=NO[C@H](c4cc(F)c(F)c(F)c4)CN3CCC2)ccc1-n1cnc(C)c1
- IC50 (Gamma-secretase): 0.107 µM
- IC50 (HEK293): 14 µM
- Papp [1]: 22 ×10⁻⁶ cm/s
- IC50 [2]: 3.35 µM
- IC50 [3]: > 30 µM
- IC50 (Cytochrome P450 3A4): 34 µM
- IC50 (Cytochrome P450 2C9): 18 µM
- IC50 (Cytochrome P450 2D6): 48 µM
- Activity (Rattus norvegicus [7]): 52%
- concentration at 3 h [4]: 14.2 µM
- concentration at 3 h [5]: 2.1 µM

SMILES: COc1cc(/C=C2\CCCN3C2=NO[C@H](c2cc(F)cc(F)c2)[C@@H]3C)ccc1-n1cnc(C)c1
- IC50 (Gamma-secretase): 0.052 µM
- IC50 (HEK293): 12 µM
- Ratio IC50 [6]: 248
- Papp [1]: 17 ×10⁻⁶ cm/s
- IC50 [2]: 2.01 µM
- IC50 [3]: 15 µM
- IC50 (Cytochrome P450 3A4): 16 µM
- IC50 (Cytochrome P450 2C9): 33 µM
- IC50 (Cytochrome P450 2D6): 49 µM
- Activity (Rattus norvegicus [7]): 73%
- Activity (Rattus norvegicus [8]): 52%
- Activity (Rattus norvegicus [9]): 24%
- concentration at 3 h [4]: 8.8 µM
- concentration at 3 h [10]: 4.83 µM
- concentration at 3 h [11]: 0.91 µM
- concentration at 3 h [5]: 7.5 µM
- concentration at 3 h [12]: 4.2 µM
- concentration at 3 h [13]: 0.81 µM
- AUC(0-inf) [14]: 8 µM·h
- Cmax [15]: 1.3 µM
- bioavailability [16]: 79%
- fraction unbound [17]: 0.005
- clearance [18]: 10 mL/min/kg
- Vd [19]: 1.1 L/kg
- MRT [20]: 1.7 h
- efflux ratio [21]: 2.46
- Activity (Rattus norvegicus [22]): Dose-dependent effect
- Activity (Rattus norvegicus [23]): inactive

SMILES: COc1cc(/C=C2\CCCN3C2=NO[C@]3(CO)c2ccc(F)cc2)ccc1-n1cnc(C)c1
- IC50 (Gamma-secretase): 0.029 µM

SMILES: COc1cc(C2=NOCC3C(Oc4cc(F)cc(F)c4)CCCN23)ccc1-n1cnc(C)c1 (stereo not given)
- IC50 (Gamma-secretase): 0.4 µM

SMILES: COc1cc(/C=C2\CCCN3C2=NOC[C@@H]3c2ccc(F)cc2)ccc1-n1cnc(C)c1
- IC50 (Gamma-secretase): 0.033 µM

SMILES: COc1cc(/C=C2\CCCN3C2=NO[C@@H](c2cc(F)cc(F)c2)[C@@H]3C)ccc1-n1cnc(C)c1
- IC50 (Gamma-secretase): 9.29 µM
- IC50 (HEK293): > 20 µM

SMILES: COc1cc(/C=C2\CCCN3C2=NO[C@H](c2cc(F)c(F)c(F)c2)[C@@H]3CO)ccc1-n1cnc(C)c1
- IC50 (Gamma-secretase): 0.069 µM
- IC50 (HEK293): 15 µM
- Ratio IC50 [6]: 221
